System: MS2 coat protein
Assay: apparent Kd, MS2 coat protein; higher = weaker binding; RNA-MaP array; theophylline 2 mM where present
How it was run: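 Designs were transcribed by stalled E. coli RNA polymerase on Illumina sequencing-chip clusters. They were titrated with SNAP-549-labelled MS2 coat protein from 0.7 or 1.5 nM, doubling to 3 µM, without and then with constant ligand. Buffer: 100 mM Tris-HCl pH 7.5, 80 mM KCl, 4 mM MgCl2, BSA, DTT, yeast tRNA, Tween-20. Green signal was normalised to red-channel RNA signal and control-cluster median Fmax. Apparent Kd is the median of filtered per-cluster binding-curve fits.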

[1] = designed as: OFF switch for theophylline, no ligand
[2] = ligand present: theophylline, designed as: OFF switch for theophylline
[3] = designed as: ON switch for theophylline, no ligand
[4] = ligand present: theophylline, designed as: ON switch for theophylline

Sequence	apparent Kd [1] [nM]	apparent Kd [2] [nM]	apparent Kd [3] [nM]	apparent Kd [4] [nM]
GAAAGAUGAGGCGGCAGUACCGAUGUCGAUACCAGCAUGAACAAAUGCCCUUGGCAGCGACAUGAGGAUCACCCAUGUAUCUGCG	11.3	127		
GAGCUGAUGUAGAGCCUUUAGUUCUGAGAUACCAGUACAGAAAUGUACCCUUGGCAGCUCAGCUUUACAUGAGGAUCACCCAUGU	19	23.7		
GAUAGUUGAUGGGAUACCAGCCUACACAUGAGGAUCACCCAUGUGAUUCGUGUACGACUGGGCCCUUGGCAGCCCAUAUUGUGUA			107	55.1
GAUCUUGCGGGCGCCCGCAAGGUUGCGGAUACCAGCGAGAUUAAUCGCCCUUGGCAGCCGAACAUGAGGAUCACCCAUGUCGGAC			9.62	15.3
GAUGAACAUACUGAUACCAGUGUACUGACAUGAGGAUCACCCAUGUUGGGUUUUGUUGUACACCCUUGGCAGCAGAAUGUUUAUC	72.2	78.9		
GAUGAACUAUUUGAUACCAGACUACAUGAGGAUCACCCAUGUGAGUUUCCUCCUCUGCCAGUCCCUUGGCAGCAAAUAGUUUAUC	56.5	148		
GCUGGGUGCGCAAGGACCUGGCGUUGCGAUACCAGCACGGUAACGUGCCCUUGGCAGCGCACAUGAGGAUCACCCAUGUGGUGCG	24.6	329		
GGUAGCAGGACUGAUACCAGUCCAGCGAAUCAUACGACGCAACAUGAGGAUCACCCAUGUGACCCUUGGCAGCAGUCUGCUACCG			25.4	12.8
GUAUGGAAACAUACUAGGGUAUCGUGAGAUACCAGUACAGAAAUGUACCCUUGGCAGCUCGCGCAUACAUGAGGAUCACCCAUGU	18.8	29.3		
GUUAUAUUAAUUGAUACCAGCGAGAAAACAUGAGGAUCACCCAUGUUCGCCCAUGUUAAGCGCCCUUGGCAGCAAUUUUAUUAGC	30.6	91.6		
UAAAACAUGAGGAUCACCCAUGUAAAUGAUACCAGAGUGAUGAUCCUCCCUUGGCAGCAUAACGCUGAUUGAUUACAAUCAGCGA			95.9	267
UAAAACAUGAGGAUCACCCAUGUAAUUGAUACCAGAGUGAUGAUCCUCCCUUGGCAGCAAAUAACGCAUUGGAAACAAUGCGAAA			56.4	189
UAUAUAUGGAUGGAUACCAGCAGAGAAAACGUUUAUCCUAACAUGAGGAUCACCCAUGUAUGCCCUUGGCAGCUGUUUAUAUAUA	26.6	29.1		
UAUAUUGUGAUGGAUACCAGCAGAGAAAACGUUUAUCCUAACAUGAGGAUCACCCAUGUAUGCCCUUGGCAGCUGUUGUGAUAUA	71.4	46.9		
UCCUCAUGGCAUGAUACCAGACCUAACAUGAGGAUCACCCAUGUAUCAGGCAAUUGUUACGUCCCUUGGCAGCAUGUAUGCCGAC			70.2	138
UCGACAGUGAACGAUACCAGCGUCACGUGGCCGGUGGUCACAUGAGGAUCACCCAUGUAACGCCCUUGGCAGCGUGCACGUAUCA	20.6	182		
UCGUGUAUAUCGGAUACCAGUGAAAUCGAUACAUGAGGAUCACCCAUGUGAGAGGAUGUACACCCUUGGCAGCUGUAUAUAUCUG			24.3	13.6
UGCGUACAUGAGGAUCACCCAUGUAUAGAUACCAGUCACCCAUGUGGCCCUUGGCAGCUAACAUGAGGAUCACUACAUGAGGAUC	34.5	141		
UGGCAGGAGUGAUCCUCCUGCCAAGGUGAUACCAGCAUCGAAAGAUGCCCUUGGCAGCACCAACAUGAGGAUCACCCAUGUAAUA			108	47.9
UGUAACAUGAGGAUCACCCAUGUGAGUGAUACCAGACUAGUAUUAGUCCCUUGGCAGCACGUUGGGCGAGUGUAUAGUCUAUGCG			112	110
UGUAUGUGAUUUGAUACCAGUCCAACUGGUAAAACAUGAGGAUCACCCAUGUAAAAUUGGGACCCUUGGCAGCAAAUCGCAUACU			355	30.1
UUAUUUAUAAUGGAUACCAGUAUAAUGGCCGCAAAUCCUGACAUGAGGAUCACCCAUGUAUGCCCUUGGCAGCUGUUAUGGGUUU	41.1	57.6		
UUCAAAGGGAACGGUGCUGGUAACAGAGAUACCAGAGUAAUAAUACUCCCUUGGCAGCUCAUAACAUGAGGAUCACCCAUGUAAU	13.4	16.6		
UUUAAAAUAACAGAUACCAGCGUGUUAUAAAACAUGAGGAUCACCCAUGUAGUGAUCAAGCGCCCUUGGCAGCUGGUAUUUUAGG			151	167
UUUACAUGAGGAUCACCCAUGUGCCAUGAUACCAGACAUGAAAAUGUCCCUUGGCAGCAUGAAUGAUUCAUAGGAUAAUUAUGGG			99.2	98.8
UUUAUGGAGCUUUUAUUUACGAUUUCUGAUACCAGUGUUUCAUUUCACCCUUGGCAGCAGUGACAUGAGGAUCACCCAUGUAAUA			28	22.3
